The values below come from ChEMBL document CHEMBL4251752, “Integrated Strategy for Lead Optimization Based on Fragment Growing: The Diversity-Oriented-Target-Focused-Synthesis Approach” (J Med Chem, 2018).

As a reminder, the Kd is the equilibrium constant for the complex coming apart. Low values mean a tighter complex, high ones a looser complex. The term ΔTm denotes the change in melting temperature against a reference sample. As a reminder, the IC50 is the concentration needed to halve the response being measured. Read a low IC50 as greater potency in that assay.

Assay [1] has as its target T1, Bromodomain-containing protein 4 (Homo sapiens, UniProt O60885). Kind of assay: Binding affinity to TEV cleavage site-fused-His-tagged BRD4(BD1) (unknown origin) by isothermal-titration calorimetry. Summed up: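 BRD4(BD1) with His-tag cleaved by TEV, DTT removed, dialysed into 10 mM HEPES pH 7.5, 150 mM NaCl; compounds diluted in the final dialysate. Reverse titration (protein in syringe, ligand in cell), 13 injections at 15 or 25 °C, in triplicate. Data fitted to a one-site model for KD and ΔH; ΔG and TΔS derived from these.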

Assay [2] deals with T1, Bromodomain-containing protein 4. As to the kind of experiment: Binding affinity to TEV cleavage site-fused-His-tagged BRD4(BD1) (unknown origin) assessed as change in melting temperature at 10 uM by RT-PCR based thermal shift assay. In a few lines: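 His-tag removed by TEV cleavage before use; protein 2 μM final, compound 10 μM final (0.1% or 0.5% DMSO), thermal shift dye 1:1000, in 10 mM HEPES pH 7.5, 500 mM NaCl. After 1 min equilibration at 25 °C, heated 25–70 °C in 0.5 °C steps (25 s each); Tm from fluorescence melt curves, run in triplicate; ΔTm reported.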

For assay [3] the target is unchanged. Kind of assay: Inhibition of TEV cleavage site-fused-GST tagged BRD4(BD1) (unknown origin) using SGRGK(Ac)CGK(Ac)-GLGK(Ac)GGAK(Ac)RHRKVG-peptide after 3 hrs by HTRF assay. Summed up: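 GST-BRD4(BD1) purified on glutathione resin and by size exclusion; tetra-acetylated H4 peptide as ligand. Buffer 50 mM HEPES pH 7.5, 400 mM KF, 0.1% BSA, 0.5% DMSO final; 3 h at room temperature.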
For orientation: In TR-FRET formats the signal depends on donor and acceptor labels being close together.

As to `CCn1cnc2c1c(=O)[nH]c(=O)n2Cc1ccc(CNS(=O)(=O)c2cccc(-c3ccccc3)c2)cc1`, binding in assay [1] was put at a Kd of 890 nM. In assay [2], the ΔTm amounted to 3.25 °C. Moreover, in assay [3], the IC50 is 501 nM.

As to `CCn1cnc2c1c(=O)[nH]c(=O)n2Cc1ccc(CNS(=O)(=O)c2cnn(-c3ccccc3)c2)cc1`, the equilibrium dissociation constant (Kd) in assay [1] came out at 410 nM. The ΔTm in assay [2] turned out to be 3.38 °C. The IC50 in assay [3] was 501 nM.

In turn, `CCn1cnc2c1c(=O)[nH]c(=O)n2Cc1ccc(CNS(=O)(=O)c2ccc(C)cc2)cc1` returned a Kd in assay [1] of 770 nM. For the same compound, the ΔTm in assay [2] was determined as 3 °C. For the same compound, 631 nM corresponded to half-maximal inhibition in assay [3] (IC50).

On to `CCn1cnc2c1c(=O)[nH]c(=O)n2Cc1ccc(CNS(=O)(=O)c2ccc3c(c2)CCC(=O)N3)cc1`, for which the affinity in assay [1], expressed as Kd, was 310 nM. In assay [2], the ΔTm came out at 3 °C. The compound further showed a concentration for half-maximal inhibition (IC50) in assay [3] of 398 nM.

The compound `CCn1cnc2c1c(=O)[nH]c(=O)n2Cc1ccc(CNS(=O)(=O)c2cc(-c3ccno3)ccc2C)cc1` showed an IC50 in assay [3] of 1260 nM.

In assay [1], `CCn1cnc2c1c(=O)[nH]c(=O)n2Cc1ccc(CNS(=O)(=O)c2ccc(OC)cc2)cc1` displayed a Kd of 540 nM. The shift in melting temperature (ΔTm) in assay [2] stood at 2.63 °C. In assay [3], half-maximal inhibition (IC50) was put at 794 nM.

With `CCn1cnc2c1c(=O)[nH]c(=O)n2Cc1ccc(CNS(=O)(=O)CCc2ccccc2)cc1`, in assay [3], the half-maximal inhibitory concentration (IC50) is 1580 nM. This counts as single-digit micromolar.

In assay [1], `CCn1cnc2c1c(=O)[nH]c(=O)n2Cc1ccc(CNS(=O)(=O)c2ccc3c(c2)CCCC(=O)N3)cc1` displayed a Kd of 190 nM. Besides, the thermal shift (ΔTm) in assay [2] was determined as 3.88 °C.

With `CCn1cnc2c1c(=O)[nH]c(=O)n2Cc1ccc(CNS(=O)(=O)c2ccc3oncc3c2)cc1`, the IC50 in assay [3] was 2000 nM.

Compound `CCn1cnc2c1c(=O)[nH]c(=O)n2Cc1ccc(CNS(=O)(=O)c2ccc3c(c2)n(C)c(=O)n3C)cc1` came in with a dissociation constant Kd in assay [1] of 860 nM. The ΔTm in assay [2] was 2.13 °C. Besides, the IC50 in assay [3] was 794 nM.

For the compound `CCn1cnc2c1c(=O)[nH]c(=O)n2Cc1ccc(CNS(=O)(=O)c2ccc(Oc3ccccc3)cc2)cc1`, in assay [1], the Kd was found to be 360 nM. Moreover, the shift in melting temperature (ΔTm) in assay [2] came to 3.13 °C. Moreover, the half-maximal inhibitory concentration (IC50) in assay [3] was 316 nM.

In assay [3], `CCn1cnc2c1c(=O)[nH]c(=O)n2Cc1ccc(CNS(=O)(=O)CCN2CCOCC2)cc1` had a half-maximal inhibitory concentration (IC50) of 5010 nM.

As for `CCn1cnc2c1c(=O)[nH]c(=O)n2Cc1ccc(CNS(=O)(=O)c2ccc(-c3ccccc3)cc2)cc1`, the shift in melting temperature (ΔTm) in assay [2] is 1.5 °C. The compound further had a half-inhibitory concentration (IC50) in assay [3] of 398 nM.

`CCn1cnc2c1c(=O)[nH]c(=O)n2Cc1ccc(CN)cc1` had an IC50 in assay [3] of 25100 nM. That is a double-digit micromolar value.

Take `CCn1cnc2c1c(=O)[nH]c(=O)n2Cc1ccc(CNS(=O)(=O)c2ccc(OCc3ccccc3)cc2)cc1`: the affinity in assay [1], expressed as Kd, was 590 nM. Further, the shift in melting temperature (ΔTm) in assay [2] was 3.5 °C. Further, the IC50 in assay [3] was 631 nM.
